Some results are limits rather than exact numbers.

Format in all cases: functional
The subject of assay [1] is Staphylococcus aureus. Nature of the assay: Antibacterial activity against methicillin-resistant Staphylococcus aureus 33827 infected in in vitro pharmacokinetic model assessed as time required to 99% killing at 3 mg/ml using 10^6 CFU/ml inoculum.
For assay [2], the system named is Staphylococcus aureus. The assay can be described thus: Antibacterial activity against methicillin-resistant Staphylococcus aureus 33922 infected in in vitro pharmacokinetic model assessed as time required to 99.9% killing at 3 mg/ml using 10^6 CFU/ml inoculum.
Assay [3] deals with Staphylococcus aureus. The assay can be described thus: AUBKC (0 to 24 hrs) in methicillin-resistant Staphylococcus aureus 33922 infected in in vitro pharmacokinetic model at 3 mg/ml using 10^6 CFU/ml inoculum. The method in brief: (§1)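 Run in a single-compartment in vitro PK model at 37°C in 10% MHB, flow 47.9 ml/h, 10^6 CFU/ml inoculum. Viable counts over 48 h. AUBKC 0-24 and 0-48 h by log-linear trapezoidal rule, at least triplicate.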

Assay [4] deals with Staphylococcus aureus. Nature of the assay: Antibacterial activity against methicillin-resistant Staphylococcus aureus 33815 infected in in vitro pharmacokinetic model assessed as time required to 99% killing at 3 mg/ml using 10^6 CFU/ml inoculum. In short, it runs like this:
(§2)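 Single-compartment model in 10% MHB at 37°C with 10^6 CFU/ml inoculum. Log change in count from time 0 and times to 99%/99.9% kill from serial spiral-plate counts; at least triplicate.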

For assay [5], the system named is Staphylococcus aureus. Nature of the assay: Antibacterial activity against methicillin-resistant Staphylococcus aureus 33922 infected in in vitro pharmacokinetic model assessed as time required to 99% killing at 3 mg/ml using 10^6 CFU/ml inoculum.
For assay [6], the system named is Staphylococcus aureus. Nature of the assay: AUBKC (0 to 24 hrs) in methicillin-resistant Staphylococcus aureus 33827 infected in in vitro pharmacokinetic model at 3 mg/ml using 10^6 CFU/ml inoculum. In short, it runs like this: as §1
The subject of assay [7] is Staphylococcus aureus. The assay can be described thus: Antibacterial activity against methicillin-resistant Staphylococcus aureus 33827 infected in in vitro pharmacokinetic model assessed as time required to 99.9% killing at 3 mg/ml using 10^6 CFU/ml inoculum.
Assay [8] relates to Staphylococcus aureus. Nature of the assay: Antibacterial activity against methicillin-resistant Staphylococcus aureus 33815 infected in in vitro pharmacokinetic model assessed as reduction in viable count at 3 mg/ml after 48 hrs using 10^6 CFU/ml inoculum. In short, it runs like this:
as §2

For assay [9], the system named is Staphylococcus aureus. Nature of the assay: Antibacterial activity against methicillin-resistant Staphylococcus aureus 33922 infected in in vitro pharmacokinetic model assessed as reduction in viable count at 3 mg/ml after 48 hrs using 10^6 CFU/ml inoculum.
Assay [10] has as its system Staphylococcus aureus. Nature of the assay: Antibacterial activity against methicillin-resistant Staphylococcus aureus 33922 infected in in vitro pharmacokinetic model assessed as reduction in viable count at 3 mg/ml after 24 hrs using 10^6 CFU/ml inoculum.
Assay [11] concerns Staphylococcus aureus. Nature of the assay: AUBKC (0 to 48 hrs) in methicillin-resistant Staphylococcus aureus 33922 infected in in vitro pharmacokinetic model at 3 mg/ml using 10^6 CFU/ml inoculum. The method in brief:
as §1

Assay [12] relates to Staphylococcus aureus. Nature of the assay: Antibacterial activity against methicillin-resistant Staphylococcus aureus 33815 infected in in vitro pharmacokinetic model assessed as time required to 99.9% killing at 3 mg/ml using 10^6 CFU/ml inoculum. The method in brief:
as §2

Assay [13] relates to Staphylococcus aureus. Nature of the assay: AUBKC (0 to 48 hrs) in methicillin-resistant Staphylococcus aureus 33815 infected in in vitro pharmacokinetic model at 3 mg/ml using 10^6 CFU/ml inoculum. The method in brief:
as §1

Assay [14] has as its system Staphylococcus aureus. Nature of the assay: Antibacterial activity against methicillin-resistant Staphylococcus aureus 33827 infected in in vitro pharmacokinetic model assessed as reduction in viable count at 3 mg/ml after 36 hrs using 10^6 CFU/ml inoculum.
Assay [15] deals with Staphylococcus aureus. The assay can be described thus: Antibacterial activity against methicillin-resistant Staphylococcus aureus 33827 infected in in vitro pharmacokinetic model assessed as reduction in viable count at 3 mg/ml after 24 hrs using 10^6 CFU/ml inoculum.
The subject of assay [16] is Staphylococcus aureus. The assay can be described thus: Antibacterial activity against methicillin-resistant Staphylococcus aureus 33922 infected in in vitro pharmacokinetic model assessed as reduction in viable count at 3 mg/ml after 36 hrs using 10^6 CFU/ml inoculum.
For assay [17], the system named is Staphylococcus aureus. The assay can be described thus: Antibacterial activity against methicillin-resistant Staphylococcus aureus 33827 infected in in vitro pharmacokinetic model assessed as reduction in viable count at 3 mg/ml after 48 hrs using 10^6 CFU/ml inoculum.
The subject of assay [18] is Staphylococcus aureus. The assay can be described thus: Antibacterial activity against methicillin-resistant Staphylococcus aureus 33827 infected in in vitro pharmacokinetic model assessed as reduction in viable count at 3 mg/ml after 12 hrs using 10^6 CFU/ml inoculum.
Assay [19] concerns Staphylococcus aureus. The assay can be described thus: Antibacterial activity against methicillin-resistant Staphylococcus aureus 33922 infected in in vitro pharmacokinetic model assessed as reduction in viable count at 3 mg/ml after 12 hrs using 10^6 CFU/ml inoculum.
Assay [20] relates to Staphylococcus aureus. The assay can be described thus: Antibacterial activity against methicillin-resistant Staphylococcus aureus 33815 infected in in vitro pharmacokinetic model assessed as reduction in viable count at 3 mg/ml after 12 hrs using 10^6 CFU/ml inoculum. The method in brief:
as §2

In assay [21] the test system is Staphylococcus aureus. The assay can be described thus: Antibacterial activity against methicillin-resistant Staphylococcus aureus 33815 infected in in vitro pharmacokinetic model assessed as reduction in viable count at 3 mg/ml after 24 hrs using 10^6 CFU/ml inoculum. In short, it runs like this: as §2
Assay [22] has as its system Staphylococcus aureus. The assay can be described thus: AUBKC (0 to 24 hrs) in methicillin-resistant Staphylococcus aureus 33815 infected in in vitro pharmacokinetic model at 3 mg/ml using 10^6 CFU/ml inoculum. In short, it runs like this: as §1
Assay [23] relates to Staphylococcus aureus. The assay can be described thus: Antibacterial activity against methicillin-resistant Staphylococcus aureus 33815 infected in in vitro pharmacokinetic model assessed as reduction in viable count at 3 mg/ml after 36 hrs using 10^6 CFU/ml inoculum. The method in brief: as §2
Assay [24] deals with Staphylococcus aureus. Nature of the assay: AUBKC (0 to 48 hrs) in methicillin-resistant Staphylococcus aureus 33827 infected in in vitro pharmacokinetic model at 3 mg/ml using 10^6 CFU/ml inoculum. In short, it runs like this:
as §1

In the case of `CN[C@H](CC(C)C)C(=O)N[C@H]1C(=O)N[C@@H](CC(N)=O)C(=O)N[C@H]2C(=O)N[C@H]3C(=O)N[C@H](C(=O)N[C@H](C(=O)O)c4cc(O)cc(O)c4-c4cc3ccc4O)[C@H](O)c3ccc(c(Cl)c3)Oc3cc2cc(c3O[C@@H]2O[C@H](CO)[C@@H](O)[C@H](O)[C@H]2O[C@H]2C[C@](C)(N)[C@H](O)[C@H](C)O2)Oc2ccc(cc2Cl)[C@H]1O` [VANCOMYCIN], the Time is 24 h in the assay on Staphylococcus aureus [1]; above 48 h in the assay on Staphylococcus aureus [2]; 12 h in the assay on Staphylococcus aureus [4]; 12 h in the assay on Staphylococcus aureus [5]; 24 h in the assay on Staphylococcus aureus [7]; 12 h with Staphylococcus aureus [12]. Further, the AUBC with Staphylococcus aureus [3] is 54.8 log10CFU/ml.hr; in the assay with Staphylococcus aureus [6] it was 56.7 log10CFU/ml.hr; in the assay on Staphylococcus aureus [11], 80.1 log10CFU/ml.hr; with Staphylococcus aureus [13], 97.4 log10CFU/ml.hr; with Staphylococcus aureus [22] it was 46.2 log10CFU/ml.hr; with Staphylococcus aureus [24] it was 61.9 log10CFU/ml.hr. The log10CFU/ml was found to be 1.6 in the assay on Staphylococcus aureus [8]; 2.9 in the assay with Staphylococcus aureus [9]; 2.6 in the assay with Staphylococcus aureus [10]; 4 in the assay with Staphylococcus aureus [14]; 3.2 with Staphylococcus aureus [15]; 3 in the assay on Staphylococcus aureus [16]. Moreover, the log10CFU/ml was found to be 4.2 in the assay on Staphylococcus aureus [17]; 1.8 with Staphylococcus aureus [18]; 2.2 in the assay on Staphylococcus aureus [19]; 3.3 with Staphylococcus aureus [20]; 2 in the assay with Staphylococcus aureus [21]; 1.7 in the assay with Staphylococcus aureus [23].

For the origin of these results see ChEMBL document CHEMBL1255300, “Pharmacodynamics of the antibacterial effect and emergence of resistance to tomopenem, formerly RO4908463/CS-023, in an in vitro pharmacokinetic model of Staphylococcus aureus infection” (Antimicrob Agents Chemother, 2008).
